Among the data in ChEMBL document CHEMBL4177709, “Design, synthesis and evaluation against Mycobacterium tuberculosis of azole piperazine derivatives as dicyclotyrosine (cYY) mimics” (Bioorg Med Chem, 2018) are MIC90, Kd and Activity values, retold here.

In brackets after ≈: the same amount, converted by molar mass. Activity calls are given as the source filed them. No cut-off for these calls is given here.

Test [1] concerns Mycobacterium tuberculosis. The test is described as follows: Antibacterial activity against Mycobacterium tuberculosis H37Rv after 7 days by resazurin microtiter assay. The test is classed as functional. The note with it: 168 h. An outline of the steps: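 M. tuberculosis H37Rv grown at 37 °C in 7H9 with 10% OADC to mid-log (OD600 0.4-0.6), adjusted to McFarland no.1 and diluted 1:20. Compounds from DMSO stocks serially diluted in 7H9/OADC to final 0.39-100 µg/mL; rifampicin 0.004-1 µg/mL as control. After 7 days at 37 °C, 0.01% resazurin added; fluorescence (530/590 nm) read 24 h later.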
On the technique in general: Alamar Blue is a resazurin reagent that responds to reducing activity.

The nature of test [2]: Binding affinity to Mycobacterium tuberculosis CYP121A1 by UV-visible spectrophotometric titration method. In outline: (§1)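 Purified CYP121A1 (3-4 μM) titrated at 28 °C in 100 mM KPi, 200 mM KCl, 0.004% Triton X-100, pH 7.85, with small aliquots of ligand from DMSO stocks. UV-visible spectra recorded 250-800 nm. Difference spectra give peak-minus-trough absorbance change, plotted against [ligand]. Kd obtained by hyperbolic or Hill fit, averaged over triplicate titrations.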

For test [3], the system named is Mycobacterium tuberculosis. In words: Binding affinity to Mycobacterium tuberculosis CYP121A1 assessed as blue shift in heme soret peak up to 1750 uM by UV-visible spectrophotometric titration method. In outline: as §1
The subject of test [4] is Mycobacterium tuberculosis. In words: Binding affinity to Mycobacterium tuberculosis CYP121A1 assessed as red shift in heme soret peak up to 300 uM by UV-visible spectrophotometric titration method. In outline:
as §1

The test system of test [5] is Mycobacterium tuberculosis. In words: Binding affinity to Mycobacterium tuberculosis CYP121A1 assessed as red shift in heme soret peak up to 250 uM by UV-visible spectrophotometric titration method. An outline of the steps: as §1
For test [6], the system named is Mycobacterium tuberculosis. The test is described as follows: Binding affinity to Mycobacterium tuberculosis CYP121A1 assessed as red shift in heme soret peak up to 500 uM by UV-visible spectrophotometric titration method. In outline:
as §1

A word on the MIC90: it is the lowest concentration that inhibits either 90% of growth or 90% of the strains tested, depending on the study. Low readings indicate greater potency, high ones weaker potency. Usually Kd stands for a measure of binding affinity in units of concentration. As for `COc1ccc(CN2CCN(Cc3ccc(OC)cc3)C(Cn3cncn3)C2)cc1` (stereo not given), the MIC90 in test [1] amounted to 100 µg/mL (≈ 245 µM). This compound had a Kd in test [2] of 1300 µM.

`O=C(Cn1ccnc1)N1CCN(Cc2ccc(F)cc2)CC1`: the MIC90 in test [1] is above 100 µg/mL. In addition, binding in test [2] was put at a Kd of 1140 µM.

`O=C1CN(CCCn2ccnc2)CCN1Cc1ccc(Cl)cc1Cl` came in with an MIC90 in test [1] of 100 µg/mL (≈ 272 µM). This compound displayed a Kd in test [2] of 967 µM.

In test [1], `c1ccc(CN2CCN(Cc3ccccc3)C(Cn3ccnc3)C2)cc1` (stereo not given) yielded an MIC90 of 50 µg/mL (≈ 144 µM).

In test [1], `COc1cc(CN2CCN(Cc3cc(OC)cc(OC)c3)C(Cn3ccnc3)C2)cc(OC)c1` (stereo not given) yielded an MIC90 of 12.5 µg/mL (≈ 26.8 µM). Further, binding in test [2] was characterised by a dissociation constant (Kd) of 1440 µM.

Consider `O=C(Cn1cncn1)N1CCN(Cc2ccc(Cl)cc2Cl)CC1`, for which the MIC90 in test [1] is above 100 µg/mL. The result in test [3] was Active. The compound further displayed a Kd in test [2] of 417 µM.

Regarding `O=C(Cn1cncn1)N1CCN(Cc2ccc(F)cc2)CC1`, the MIC90 in test [1] is above 100 µg/mL. The compound also returned a Kd in test [2] of 960 µM.

Consider `O=C1CN(CCCn2ccnc2)CCN1Cc1ccc(F)cc1`, for which the MIC90 in test [1] was above 100 µg/mL. In test [4], the result was Active. In test [2], this compound yielded a Kd of 226 µM.

For `O=C1CN(CCCn2ccnc2)CCN1Cc1ccc(Cl)cc1`, the outcome in test [5] was Active. For the same compound, the MIC90 in test [1] is above 100 µg/mL. In test [2], the Kd is 81.3 µM.

With `COc1ccc(CN2CCN(CCCn3ccnc3)CC2=O)cc1`, in test [1], the MIC90 was above 100 µg/mL. This compound registered a Kd in test [2] of 309 µM. Also, the result in test [6] was Active.

With `c1ccc(CN2CCN(Cc3ccccc3)C(Cn3cncn3)C2)cc1` (stereo not given), the MIC90 in test [1] is above 100 µg/mL. The compound also registered a Kd in test [2] of 1830 µM.
